Assay results taken from ChEMBL document CHEMBL1671669, “Novel antimalarial aminoquinolines: heme binding and effects on normal or Plasmodium falciparum-parasitized human erythrocytes” (Antimicrob Agents Chemother, 2009).
Calls of active or inactive are those of the source. No cut-off for these calls is given here.

What was measured:
[1] = Toxicity in human RBC assessed as hemolysis at 50 uM; assay type: cell-based; conditions: erythrocyte
Method in brief: (§1)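 Human RBC at 5% Htc in PBS-glucose held 2 h at 37°C with a range of compound concentrations, alone or with 10 μM FP. Cells spun down; hemolysis read as A412 of released Hb in supernatant. Five experiments in triplicate.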

[2] = Toxicity in human RBC assessed as potentiation of ferriprotoporphyrin 9-induced hemolysis at 50 uM after 2hrs in presence of 10 uM; assay type: cell-based; conditions: erythrocyte; method in brief: as §1
[3] = Toxicity in human RBC assessed as hemolysis at 50 uM at 40 degC in presence of 10 uM ferriprotoporphyrin 9; assay type: cell-based, Erythrocyte; conditions: human red blood cells (RBC), read-out: Activity
Method in brief: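 Hemolysis assay as for the 37°C format (5% Htc RBC, PBS-glucose, 2 h, 10 μM FP, supernatant A412 read-out), but run at 40°C.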

[4] = Toxicity in human RBC assessed as hemolysis pretreated at 50 uM for 30 mins followed by washing and incubated with 40 uM ferriprotoporphyrin 9 for 2hrs; assay type: cell-based; conditions: erythrocyte
Method in brief: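 RBC exposed 30 min to 50 μM compound, washed, then held 2 h with 40 μM FP; hemolysis read from supernatant Hb at A412.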

Plasmodium falciparum [5] = assay: Antiplasmodial activity against chloroquine-susceptible Plasmodium falciparum D10; assay type: functional, organism-based
Plasmodium falciparum [6] = assay: Antiplasmodial activity against chloroquine-resistant Plasmodium falciparum W2; assay type: functional, organism-based
[7] = Drug uptake in human RBC at 50 uM in absence of 10 um ferriprotoporphyrin 9; assay type: ADME, cell-based; conditions: erythrocyte
Method in brief: (§2)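 Washed human RBC given 50 μM compound for 30 min at 37°C, with or without 10 μM FP. Total uptake and membrane-bound fraction measured fluorimetrically after washing and CHCl3-1 N HCl extraction. One representative experiment in triplicate.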

Erythrocyte = assay: Induction of denaturation of hemoglobin in human RBC in acidic condition assessed as denatured hemoglobin level per millimitre of packed RBC; assay type: functional
Method in brief: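 Fitch-Russell method: intact RBC from 50 μl packed cells brought to 10 ml in 150 mM sodium acetate pH 5.0, held 90 min at 39°C with or without compound at 100 μM. Pellets spun at 3,500 × g, washed thrice in acetate, dissolved in 10 mM Tris-HCl, 2.5% SDS, 0.2 N NaOH; denatured Hb taken as FP from A412 minus A700.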

Homo sapiens [8] = organism: Homo sapiens; assay: Binding affinity to normal human RBC membrane in presence of 15% hematocrit by fluorimetric method
Method in brief: (§3)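 Human A+ RBC (citrate-phosphate-dextrose, ≤10 days), washed in cold PBS, held at 15% Htc in PBS-5 mM glucose. Incubation with compound (10 to 50 μM, 50 μM for parasitized comparisons) 30 min at 37°C. Normal RBC or D10/W2-parasitized RBC at 4,0% parasitemia. Cells pelleted, washed free of unbound drug, extracted into CHCl3-1 N HCl, quinoline read by fluorescence.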

[9] = Octanol-water partition coefficient, log P of the compound; assay type: physicochemical
[10] = Distribution coefficient, log D of the compound at pH 7.4; assay type: physicochemical; conditions: octanol/water
[11] = Vacuolar accumulation ratio of the compound at pH 5.2; assay type: ADME
Method in brief: (§4)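 VAR taken as antilog of calculated log D7.4 minus calculated log D5.2. log D from log P and pKa values measured potentiometrically at 25°C in 0.15 M KCl (n-octanol/0.15 M KCl partitioning). LAR calculated by an earlier published procedure.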

[12] = Lipid accumulation ratio of the compound; assay type: physicochemical; method in brief: as §4
Homo sapiens [13] = organism: Homo sapiens; assay: Ratio of binding affinity to human RBC membrane parasitized with Plasmodium falciparum D10 to binding affinity to normal human RBC; method in brief: as §3
Homo sapiens [14] = organism: Homo sapiens; assay: Ratio of binding affinity to human RBC membrane parasitized with Plasmodium falciparum W2 to binding affinity to normal human RBC; method in brief: as §3
Plasmodium falciparum [15] = assay: Resistance index, ratio of IC50 for chloroquine-resistant Plasmodium falciparum W2 to IC50 for chloroquine-susceptible Plasmodium falciparum D10; assay type: functional
[16] = Drug uptake in human RBC at 50 uM in presence of 10 um ferriprotoporphyrin 9; assay type: ADME, cell-based; conditions: erythrocyte; method in brief: as §2
Ferriprotoporphyrin IX = assay: Binding affinity to ferriprotoporphyrin 9sassessed as quenching of Soret band in presence of 40% DMSO-10 mM sodium phosphate buffer at pH 6.0
Method in brief: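 Heme (FP, fresh stock in 0.02 N NaOH diluted in PBS) at 15 μM final in 10 mM sodium phosphate pH 6.0 with 40% DMSO, compound added at 1 to 200 μM; absorption spectra read after 2 min, Soret band quenching followed. Job's plot run in parallel (FP plus compound totalling 10 μM, A400 difference vs molar ratio). Three experiments in triplicate.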

[17] = Inhibition of beta-hematin formation by BHIA assay; assay type: functional

| Compound | Activity [1] | Activity [2] | hemolysis at 50 µM [3] [%] | Activity [4] | IC90 (Plasmodium falciparum [5]) [nM] | IC90 (Plasmodium falciparum [6]) [nM] | Drug uptake [7] [%] | Activity (Erythrocyte) | Activity (Homo sapiens [8]) | logP [9] | logD [10] | Ratio [11] | Ratio [12] | IC50 (Plasmodium falciparum [5]) [nM] | IC50 (Plasmodium falciparum [6]) [nM] | Ratio (Homo sapiens [13]) | Ratio (Homo sapiens [14]) | Ratio IC50 (Plasmodium falciparum [15]) | Drug uptake [16] [%] | Activity (Ferriprotoporphyrin IX) | also measured |
| --- | --- | --- | --- | --- | --- | --- | --- | --- | --- | --- | --- | --- | --- | --- | --- | --- | --- | --- | --- | --- | --- |
| CCN(CC)CCCC(C)Nc1ccnc2cc(Cl)ccc12 (stereo not drawn) [CHLOROQUINE] | Non-toxic | Toxic | 84 | Non-toxic | 44.6 | 441 | 10 | 40 nmol/h | Dose-dependent effect |  |  |  |  |  |  |  |  |  |  |  |  |
| Clc1ccc2c(N[C@H]3CCCN4CCCC[C@H]34)ccnc2c1 | Non-toxic | Toxic | 50 | Non-toxic | 35.1 | 33.1 | 18 | Active | Dose-dependent effect | 4.57 | 2.69 | 14900 | 490 | 24.2 | 21.3 | 2 | 1.5 | 0.88 | 50 | Active | IC50 [17]: 1.12 equiv; inhibition [17]: Dose-dependent effect |
| Clc1ccc2c(NC[C@@H]3CCCN4CCCC[C@H]34)ccnc2c1 | Non-toxic | Toxic | 28 | Non-toxic | 34.3 | 54.9 | 18 | Active | Dose-dependent effect | 4.94 | 2.26 | 22600 | 182 | 26.4 | 41.8 | 1.5 | 2 | 1.59 | 50 | Active | IC50 [17]: 1.52 equiv; inhibition [17]: Dose-dependent effect |
